Measurements from different studies.
Each line is one published result; the experiments were not run side by side.
Target: Platelet-derived growth factor receptor beta (PDGFRB, Homo sapiens, UniProt P09619)

SMILES	effect on	mode	technique	concentration	measurement	result
COCc1c(-c2cc3cc(C)cc(OC)c3s2)c2c(N)ncnn2c1CN1CCNC(=O)C1	cell-free assay	–	competition with immobilised ligand	1 µM	inhibition	86%
C#Cc1n[nH]c2c(-c3cn([C@@H](C)c4ccccc4)c(=O)[nH]c3=O)cc(F)cc12	enzyme activity	inhibitor	–	0.1 µM	inhibition	3.1%
CC(C)(C)c1cc(C=C(C#N)C#N)cc(Br)c1O	enzyme activity	inhibitor	–	0.5 µM	remaining activity	104%
Cn1cncc1[C@](O)(COc1ccc(C#N)cc1-c1ccc(OC(F)(F)F)cc1)c1ccc(C#N)cc1	cell-free assay	–	competition with immobilised ligand	1 µM	remaining binding	100%
C#Cc1n[nH]c2c(-c3cn([C@@H](C)c4ccccn4)c(=O)[nH]c3=O)cc(F)cc12	enzyme activity	inhibitor	–	0.1 µM	inhibition	4%
Cn1cc(-c2cccc(N3CCc4c(sc5c4CC(C)(C)C5)C3=O)c2CO)cc(Nc2ccncn2)c1=O	enzyme activity	inhibitor	–	1 µM	inhibition	3%
COc1ncccc1-c1cnn2ccc(N3CCN(C(=O)OC(C)C)CC3)nc12	binding	–	competition with immobilised ligand	1 µM	remaining binding	83%
N#CC1(c2ccccn2)CCN(Cc2cc(C(=O)O)c(=O)n3ccccc23)CC1	cell-free assay	–	competition with immobilised ligand	1 µM	remaining binding	100%
O=c1[nH]c2ccccc2n1C1CCN(Cc2ccc(-c3[nH]c4cc5ncnc5cc4nc3-c3ccccc3)cc2)CC1	enzyme activity	–	–	0.5 µM	remaining activity	102%
Cn1cc(-c2cc(F)cc(N3CCn4c(cc5c4CCCC5)C3=O)c2CO)cc(Nc2ccc(N3CCN(C4COC4)CC3)cn2)c1=O	enzyme activity	inhibitor	–	0.1 µM	inhibition	2%
Nc1ncc(-c2nc(N3CCOCC3)nc(N3CCOCC3)n2)c(C(F)F)n1	binding	–	competition with immobilised ligand	10 µM	remaining binding	69%
